T cell HTS: modulators of CD8 T cell-vesicle binding, primary screen, mouse 2C CD8+ T cells, flow cytometry. 330,000 tested, 0.068% active. response (vesicle binding), % at 7 µM. 2C CD8+ T cell-vesicle binding; hits give low values;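 active = response, share of CD8 T cells binding vesicles, and their 90th percentile fluorescence all below set limits, cut at about 80% in these data, passing the limit was not always enough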;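 also: values below 100% mean blocked vesicle binding to the CD8+ T cells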
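Material: 2C TCR transgenic mouse naive CD8+ T cells, MACS-purified. Also added: QL9-charged Drosophila Ld/ICAM-1/B7-1 vesicles. Timing: binding 1.5 h at 37 °C. Measured by: high-throughput flow cytometry with anti-B7-1 and anti-CD8 staining. Read-out: percent CD8+ FL2 mean versus row control. Controls: Unloaded micro-vesicles (low), QL9 vesicles with 0.7% DMSO (high).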
NR2E3 ag-1: NR2E3 agonists in two-hybrid cells, primary screen, cell-based, luminescence, CHO-S, Gal4-NCOR/VP16-NR2E3. Photoreceptor-specific nuclear receptor (Homo sapiens), Q9Y5X4. luciferase. inhibition of corepressor binding, % at 3.98 µM. 360,000 tested, 0.35% active;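 active = inhibition above the mean of all tested compounds plus 3 SD, cut at about 70% in these data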;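 also: 0% = DMSO with NR2E3 transfected cells and 100% = cells lacking NR2E3 construct; higher means lower luciferase signal from less NR2E3 corepressor binding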
Target sequence (Q9Y5X4 whole entry, looked up, the tested form may be a part): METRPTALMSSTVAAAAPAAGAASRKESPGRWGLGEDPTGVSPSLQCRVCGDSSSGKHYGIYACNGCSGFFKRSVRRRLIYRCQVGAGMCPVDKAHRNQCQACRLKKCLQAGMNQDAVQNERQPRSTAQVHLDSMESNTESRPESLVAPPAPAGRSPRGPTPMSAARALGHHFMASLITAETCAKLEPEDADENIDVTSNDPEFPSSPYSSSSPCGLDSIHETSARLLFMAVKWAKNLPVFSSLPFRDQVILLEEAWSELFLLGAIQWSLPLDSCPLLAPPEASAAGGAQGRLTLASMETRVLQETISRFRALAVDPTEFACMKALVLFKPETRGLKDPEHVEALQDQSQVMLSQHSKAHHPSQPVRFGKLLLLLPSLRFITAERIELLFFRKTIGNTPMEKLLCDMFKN
NR2E3 ag-2: inhibitors of NR2E3-RetCOR corepressor binding, primary screen, NR2E3 agonist project, biochemical, TR-FRET, GST-NR2E3, biotin-RetCOR. Photoreceptor-specific nuclear receptor (Homo sapiens), Q9Y5X4. 1536-well. inhibition of corepressor binding, % at 4.78 µM. 320,000 tested, 0.12% active. AID 2300, 2010;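 active = percent inhibition above the cutoff of mean plus 3 SD of all tested compounds, set per screening campaign, cut at about 20% in these data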;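 also: 0% = DMSO wells and 100% = biotin wells as full block of FRET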
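Material: NR2E3–RetCOR corepressor complex / Amount: 1.35 nM GST-NR2E3 / Medium: Tris pH 7.5 / Compound: single nominal compound dose of 4.8 µM / Incubation: 5 h at 4 °C / Technique: TR-FRET, Eu(K)-anti-GST donor, streptavidin-D2 acceptor, ex 340, em 617/671 nm / Read-out basis: percent loss of FRET ratio relative to control wells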
Myeloid diff MLP: induction of myeloid progenitor differentiation, primary screen, cell-based, flow cytometry, MLPCN library | AID 624256, 2012 | ER-HoxA9 myeloid progenitors, lysozyme-GFP differentiation | calls only at 10 µM | 360,000 tested, 1% active;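 active = normalized GFP-positive differentiation at or above the plate's own cutoff, the solvent-only control mean plus 3 SD; inconclusive = no clear call, values can overlap the other calls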;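 also: cells exposed to compound for four days before flow analysis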
FXN GAA850 act: FXN promoter activators, primary screen, cell-based, luciferase luminescence, HEK293 lucGAA850; HEK293 lucGAA850 FXN promoter luciferase reporter, 24 h; percent of 10 µM SAHA response; activation, % at 6 µM; 360,000 tested, 0.56% active; AID 540364, 2011;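 active = activation above the average of all compounds screened plus 3 SD, cutoff fixed separately per campaign, cut at about 7.5% in these data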;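 also: 0% = DMSO wells and 100% = 10 µM SAHA wells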
NR2E3 ag conf: NR2E3 agonist confirmation in cells, cell-based, luminescence, CHO-S two-hybrid. inhibition, % at 3.98 µM. 2,300 tested, 51% active. shares compounds with NR2E3 ag-1. CHO-S mammalian two-hybrid NR2E3-NCOR, luciferase luminescence;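 active = average inhibition above a cutoff equal to the mean inhibition of all tested compounds plus one SD, cut at about 70% in these data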;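 also: 0% = DMSO in NR2E3 cells and 100% = DMSO in cells lacking NR2E3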
VP16 counter: GAL4-VP16 reporter modulators, confirmation, counter-screen for NR2E3 agonist project, cell-based, luminescence, CHO-S, high throughput. shares compounds with NR2E3 ag-1. CHO-S GAL4-VP16 luciferase reporter. inhibition, % at 3.98 µM. 2,300 tested, 29% active;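 active = mean inhibition above a cutoff equal to the average over all tested compounds plus one standard deviation, cut at about 70% in these data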;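 also: luciferase from a UAS reporter driven by GAL4-VP16 transactivation; 0% = DMSO with VP16-transfected cells and 100% = DMSO with cells lacking VP16; higher means less reporter light so more repression of VP16 activity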
Myeloid diff: inducers of myeloid progenitor differentiation, confirmation, cell-based, GFP/Mac1 flow cytometry, cherry pick 01 | shares compounds with Myeloid diff MLP | 2,300 tested, 2% active | calls only | ER-HoxA9 myeloid progenitors, GFP/Mac1 double-positive flow;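 active = share of green or green-and-red cells above 9 and 9% in run 1 or 4 and 3% in run 2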
GFP autofluor: counter-screen for myeloid differentiation promoters: compound fluorescence; shares compounds with Myeloid diff MLP; ER-HoxA9 myeloid progenitors, no estrogen, GFP autofluorescence flow cytometry; vehicle wells 0%, positive control 100%; fluorescence response, % (no concentration beside the values); 2,300 tested, 7.4% active; AID 651707;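 active = over 5% cells positive for green fluorescent reporter, or over 2% positive for both it and APC stain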;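 also: range taken on the double positive population between DMSO and positive control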
Active calls of the source: *; i = inactive; ? = inconclusive; / = not tested or not shown; + = active, no number. Hits are enriched below; roughly 2% of the tested compounds scored in any of these assays.

SMILES	T cell HTS	NR2E3 ag-1	NR2E3 ag-2	Myeloid diff MLP	FXN GAA850 act	NR2E3 ag conf	VP16 counter	others
CC1(C)C[C@H]2C=C(C=O)[C@]3(C=O)C[C@]3(C)[C@H]2C1	375	18	3	?	0	/	/
CC1CC(C)(O)CC(C(O)CC2CC(=O)NC(=O)C2)C1=O (stereo unspecified)	/	100*	/	/	-15	100*	99*
C=C1C(=O)O[C@H]2[C@H]1[C@H](OC(=O)CC(=O)O[C@@H]1C[C@@H](C)[C@@H]3C=CC(=O)[C@@]3(C)[C@H]3OC(=O)C(=C)[C@H]13)C[C@@H](C)[C@H]1C=CC(=O)[C@]12C	510	78*	0	i	-2	89*	73*
Cc1[nH]c2ccccc2c1C(=O)CN1CC=C(c2ccccc2)CC1	368	-1	-1	i	2	/	/
O=c1c2ccccc2nc(/C=C/c2ccccc2O)n1-c1ccccc1O	206	-11	-1	+	0	/	/	Myeloid diff=i;GFP autofluor=59*
Oc1c(Br)c(Br)c(Br)c(Br)c1Br	500	101*	1	i	-1	99*	88*
COCCOC(=O)c1c(N)n(Cc2ccco2)c2nc3ccccc3nc12	614	-19	-2	i	-1	/	/	Myeloid diff=i;GFP autofluor=2
CC1=CC2OC3CC4OC(=O)C=CC=CC(=O)OCCC(C)C(O)C(=O)OCC2(CC1)C4(C)C31CO1 (stereo unspecified)	/	103*	/	/	-16	101*	100*
CSc1ccc(NC(=O)C2(C)CCN2C(=O)C2(c3ccccc3)CC2)cc1 (stereo unspecified)	/	-22	/	i	0	/	/
COc1ccc(CC2C(=O)NC(C)C(=O)N(C)C3C(=O)N(C)C(Cc4ccc(O)c(c4)Oc4ccc(cc4)C3O)C(=O)NC(C)C(=O)NC(C)C(=O)N2C)cc1 (stereo unspecified)	/	102*	/	/	-15	100*	100*
CCCCCCn1c(O)c(C=Nc2ccccc2N2CCOCC2)c(=O)[nH]c1=S	136	-9	6	i	1	/	/	Myeloid diff=i;GFP autofluor=0
CCCCCP(=O)(O)c1ccccc1	293	2	-1	i	1	/	/
COC(=O)C1=C(c2cc3ccccc3s2)C[C@@H]2CC[C@H]1N2C(=O)NC1CCCCC1	i	27	1	i	0	/	/	Myeloid diff=+;GFP autofluor=0
O=C(/C=C/c1ccc2c(c1)OCO2)c1c(O)n(CCC2=CCCCC2)c(=O)[nH]c1=O	376	-4	0	i	2	/	/	Myeloid diff=i;GFP autofluor=0
Cc1cc(OC(=O)c2ccco2)c2c3c(c(=O)oc2c1)CCCC3	201	93*	3	i	0	69	43
CCCCn1c(=O)c(C(=O)NCc2ccccc2)c(O)c2ccccc21	165	-13	0	i	1	/	/
O=C(O)CC1OCC=C2CN3CCC45C6=CC(=O)C(=O)C([N+](=O)[O-])=C6NC4C1C2CC35 (stereo unspecified)	355	-39	17	i	0	/	/
CC(C)c1ccc(C(c2c(O)c3ccccc3oc2=O)c2c(O)c3ccccc3oc2=O)cc1	/	75*	/	i	-1	91*	53
Cc1cccc(C(=O)NC(Oc2ccccc2)C(Cl)(Cl)Cl)c1 (stereo unspecified)	531	0	0	i	0	/	/	Myeloid diff=i;GFP autofluor=2
Cc1ccccc1OP(=O)(Oc1ccccc1C)N1CCOCC1	/	-11	/	i	/	/	/
COc1ccc(CCN)cc1S(N)(=O)=O	/	/	/	i	/	/	/
CC(C)(C)c1ccc(CSc2cnn(C(C)(C)C)c(=O)c2Cl)cc1	100	107*	-2	i	-3	100*	93*
CC(C)(O)/C=C/C(=O)C(C)(O)C1C(O)CC2(C)C3CC=C4C(C=C(O)C(=O)C4(C)C)C3(C)C(=O)CC12C (stereo unspecified)	/	79*	/	?	-14	47	57
C=C1C(=O)O[C@H]2C[C@@H](C)[C@@H]3C=CC(=O)[C@@]3(C)C[C@H]12	/	/	-5	/	/	/	/
CC1(C)C(c2ccccc2)=NC(c2cccnc2)N1O (stereo unspecified)	429	3	1	+	-3	/	/	Myeloid diff=i;GFP autofluor=0
SMILES	T cell HTS	NR2E3 ag-1	NR2E3 ag-2	Myeloid diff MLP	FXN GAA850 act	NR2E3 ag conf	VP16 counter	others
COC(=O)C1=C(c2ccc(-c3ccccc3)c(F)c2)C[C@@H]2CC[C@H]1N2C(=O)N1CCCC1	253	71*	2	i	-8	54	56
CC1=CC(C)CC(C)OC(=O)CC(c2ccc(O)cc2)NC(=O)C(Cc2c(Br)[nH]c3ccccc23)N(C)C(=O)C(C)NC(=O)C(C)C1 (stereo unspecified)	/	64	/	/	-8	58	63
Cc1ccsc1/C=C1\C(=O)NC(=S)N(C)C1=O	143	10	7	i	3	/	/
N[C@H](CO)Cc1ccccc1	/	0	/	i	-1	/	/
NC(Cc1ccc(F)cc1)c1csc(Nc2ncccn2)n1 (stereo unspecified)	/	50	/	?	-7	22	-7
CC1=CC2OC3CC4OC(=O)C=CC=CC(C(C)O)OCC(O)C5(C)OC5C(=O)OCC2(CC1O)C4(C)C31CO1 (stereo unspecified)	/	102*	/	/	-15	98*	98*
CCC(c1nnnn1-c1ccc(OC)cc1)N1CCC2(CC1)C(=O)NCN2c1ccccc1 (stereo unspecified)	/	-13	/	i	/	/	/
